# Screens deposited in PubChem BioAssay by several laboratories.
# PAFAH1B3 inh: PAFAH1B3 (human) inhibition. recombinant PAFAH1B3, FP-rhodamine probe, fluorescence polarization. Q15102. AID 492972. 340,000 compounds, 0.28% hits. inhibition, % at 3.39 µM;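 active means inhibition above the screen-wide average of all tested compounds plus 3 SD, cut at about 25% in these data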
# Target sequence (Q15102 whole entry, looked up): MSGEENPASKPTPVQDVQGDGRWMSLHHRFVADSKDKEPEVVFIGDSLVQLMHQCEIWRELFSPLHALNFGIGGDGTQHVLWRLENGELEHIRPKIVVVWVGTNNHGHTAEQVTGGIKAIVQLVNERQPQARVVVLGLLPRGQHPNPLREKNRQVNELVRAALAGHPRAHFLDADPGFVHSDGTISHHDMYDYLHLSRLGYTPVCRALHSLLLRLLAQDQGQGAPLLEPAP
# PAFAH2 FP inh: PAFAH2 (human) inhibition | Q99487 | 340,000 compounds, 0.99% hits | AID 492956 | recombinant PAFAH2, FP-rhodamine activity probe, fluorescence polarization | inhibition, % at 3.39 µM;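 active means inhibition above the mean over all tested compounds plus 3 SD, cut at about 30% in these data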;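 further: inhibitors block probe labeling of enzyme so polarization drops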
# PAFAH1B2 FP inh: PAFAH1B2 (human) inhibition. P68402. recombinant PAFAH1B2, FP-rhodamine activity probe, fluorescence polarization. inhibition, % at 3.39 µM. 340,000 compounds, 1.2% hits;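 active means inhibition above the mean of all tested compounds plus 3 SD, cut at about 24% in these data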
# Target sequence (P68402 whole entry, looked up): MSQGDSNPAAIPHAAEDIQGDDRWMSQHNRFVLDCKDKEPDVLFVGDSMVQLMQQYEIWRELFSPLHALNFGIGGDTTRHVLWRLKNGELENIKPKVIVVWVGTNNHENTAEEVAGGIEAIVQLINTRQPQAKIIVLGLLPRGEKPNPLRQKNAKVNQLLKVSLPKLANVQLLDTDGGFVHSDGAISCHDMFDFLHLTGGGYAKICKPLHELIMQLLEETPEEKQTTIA
# UCH37 DUB inh: human UCH37 deubiquitinating enzyme inhibition | purified proteasome/UCH37, Ub-AMC cleavage fluorescence | inhibition, % (test concentration not listed) | 330,000 compounds, 0.33% hits;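 active means mean inhibition over replicate wells above about 20%, limit read from the data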
#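 Material: human UCH37 enzyme supplied as purified proteasome complex / Amount: 0.15 nM proteasome as dispensed / Buffer or medium: pH 7.4 Tris-HCl (50 mM) with ovalbumin, ATP-MgCl2, DTT / Times: preincubation 30 min, reaction 25 min, room temperature / Technique: AMC fluorescence from Ub-AMC cleavage, excitation 355 nm, emission 460 nm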
# pPAFAH inh: inhibitors of human plasma PAF acetylhydrolase (pPAFAH); Q13093; inhibition, % at 3.39 µM; 330,000 compounds, 1.5% hits; recombinant pPAFAH, FP-rhodamine probe fluorescence polarization;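 active means inhibition above the mean inhibition across the screen plus 3 SD, cut at about 25% in these data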;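 further: inhibitors block binding of the rhodamine activity-based probe so polarization drops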
# GRIN3A LBD mod: modulators (binders) of human NR3A ligand-binding domain; 340,000 compounds, 2.5% hits; AID 1259313; Tm shift relative to glycine control, % at 25 µM; NR3A LBD differential scanning fluorimetry, Tm shift; 0% = protein alone, 100% = glycine-bound protein;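 active means melting temperature shift of at least 10% of the positive control shift, at one fixed dose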
# Numbers stand for hits; – = inactive; · = no result shown; ! = repeats disagree. Sampled rows, rich in hits. Any-hit rate of the full collection: about 4.8%.
SMILES,PAFAH1B3 inh,PAFAH2 FP inh,PAFAH1B2 FP inh,UCH37 DUB inh,pPAFAH inh,GRIN3A LBD mod
O=C(Nc1ccc2ccccc2c1)c1cccc2ccccc12,–,–,–,–,·,–
O=C(O)c1cc(S(=O)(=O)Nc2ccc(N3CCCCC3)cc2)ccc1Cl,–,–,–,–,–,–
CCOC(=O)c1c(C)cccc1OCC(N)=O,–,–,–,–,–,25.2
Cc1ccc(C(=O)c2nocc2C(=O)c2cccs2)cc1,–,–,–,–,–,16
Cc1cc(Cl)ccc1C(=O)C1CCCN(C(=O)c2ccc3ncccc3c2)C1 (centres undefined),–,–,–,–,25.4,–
CN(C(=O)c1cccc(COc2ccc(Cl)cc2Cl)c1)c1ccccc1,–,–,27,–,–,–
CCN(CC)c1ccc(C=Nc2ccc(C)cc2C)c(O)c1,–,–,–,–,–,–
O=C(CN1c2ccccc2Sc2ccccc21)NNC(=O)Nc1ccc(Cl)c(Cl)c1,–,–,–,–,–,16
Nc1nnc(CC(=O)NN=Cc2cccc(OCCOc3ccccc3)c2)s1,·,·,·,–,·,·
CC1(C)Nc2ccccc2N(CCC(=O)N2CCOCC2)C1=O,–,–,–,–,–,12.5
COc1ccc(NS(=O)(=O)c2cccc(-c3nnc4n3CCCCC4)c2)cc1,–,–,–,–,28.5,–
Cc1ccc(S(=O)(=O)N=C(c2ccccc2)N(C)S(=O)(=O)c2ccccc2)cc1,·,·,·,–,·,·
COc1ccc(NC(=S)NN=Cc2ccc(F)c(F)c2)cc1,·,·,·,–,·,·
O=C(/C=C/c1ccco1)NC(=S)Nc1cc(-c2nc3ccccc3s2)ccc1Cl,–,–,–,–,–,17.8
O=C(O)CC1SC(=NN=C2CCCCC2)N(c2ccccc2)C1=O (centres undefined),·,·,·,–,·,·
CN1CCN(S(=O)(=O)c2ccc(Sc3nnnn3-c3ccccc3)c([N+](=O)[O-])c2)CC1,–,–,38.5,–,–,–
CC(=O)c1ccc(NC(=S)NCc2ccc(Cl)cc2Cl)cc1,–,–,–,–,–,16
CN(c1ccccc1)c1ccc(/C=C/[N+](=O)[O-])cc1,–,–,–,·,–,16
Cc1ccc(CN2CCN(N=Cc3cc(Br)ccc3O)CC2)cc1,·,·,·,–,·,·
COC(=O)[C@@H](Cc1c[nH]c2ccccc12)NC(=O)c1ccc2c(c1)OCO2,–,–,–,–,–,–
CN(Cc1ccccc1)C(=O)CN1CCN(S(=O)(=O)c2ccc(Cl)c(Cl)c2)CC1,–,–,30.0,–,–,–
CN(C)CCCNCCCNC(=O)C(=NO)c1ccccn1,·,·,·,–,·,·
Cc1ccc(NC(=O)c2cccc(S(=O)(=O)N3CCN(c4ccccc4)CC3)c2)nc1,–,–,–,–,–,27.5
Cc1ccc(C)n1NC(=O)c1ccccc1O,–,–,–,–,32,–
O=C(/C=C(\O)c1ccccc1)C(=O)NNC(=O)c1ccccc1,–,–,–,·,–,–
SMILES,PAFAH1B3 inh,PAFAH2 FP inh,PAFAH1B2 FP inh,UCH37 DUB inh,pPAFAH inh,GRIN3A LBD mod
O=C(NN=Cc1c[nH]c2ccccc12)c1ccccc1O,·,·,·,–,·,·
NC(=O)c1ccsc1NC(=O)c1ccc([N+](=O)[O-])o1,–,36,–,–,36,–
N=C1SCC(=O)N1N=Cc1ccccc1,·,·,·,–,·,·
Cc1c(Cl)cccc1NC(=O)Nc1ccccc1C(N)=O,–,–,–,–,–,–
CC1Cc2cc(S(=O)(=O)N3CCN(c4cccc(Cl)c4)CC3)ccc2N1C(=O)C1CC1 (centres undefined),–,–,–,–,–,10.5
CCCCCn1c(CN(C)Cc2ccccc2)nc2c1c(=O)n(C)c(=O)n2C,–,–,–,–,·,–
CC(=NNC(N)=S)C1C2C3CC4C5CC(C42)C1C53 (centres undefined),·,·,·,–,·,·
CCOC(=O)c1sc(=S)n(-c2ccccc2OC)c1N,–,–,–,–,–,16
CCCCn1c(N)c(N(CC(C)C)C(=O)CN2C(=O)NC3(CCC(C(C)(C)CC)CC3)C2=O)c(=O)[nH]c1=O (centres undefined),–,–,31,–,·,–
Cc1nc(-c2cccc(NS(=O)(=O)c3ccc4ccccc4c3)c2)cs1,–,–,–,–,–,10
Cc1ccc(S(=O)(=O)NCCCCCC(=O)NCCc2ccccc2)cc1,–,–,29.8,–,–,–
